Each structure is given as a SMILES string. A number with no mark means an inactive call. Calls of active or inactive are those of the source.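 The calls were made as follows: active = t-test against the solvent control gives p below 0.05 and normalized ATPase activity falls by at least 10%; inactive = the rest.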

The nature of this test: RTF inhibitors lowering myofibrillar ATP hydrolysis – biochemical, absorbance, porcine cardiac myofibrils, powder samples, mechanism study for cardiac RTF inhibitor project, late-stage follow-up (AID 602246). As to conditions: ATPase Pi absorbance 660 nm, at 10 µM, stronger effect = lower value. The method in brief:
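Assay system: porcine cardiac myofibrils; buffer or medium: pH 7.0 pCa buffer with DTT; also added: 3.02 mM ATP, EC50 calcium; times: 5 min compound preincubation, then 7 min ATPase reaction, 25 °C; measured by: Fiske-Subbarow colorimetric phosphate absorbance at 660 nm, TCA-stopped; control set: DMSO-only wells as reference control; repeats: five replicate wells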
Regarding `O=C(O)c1cccc(-n2cccc2/C=C2/NC(=O)N(c3ccc(Cl)cc3)C2=O)c1`, the normalized ATPase activity is 0.975.
Turning to `NCCCCCCNS(=O)(=O)c1cccc2c(Cl)cccc12`, the normalized ATPase activity is 0.854 (active).
In the case of `COc1cccc2c1NC(C(=O)O)C1CC=CC21` (stereo not given) it was 1.03; in that of `O=C(O)c1ccc2nc(-c3ccco3)c(-c3ccco3)nc2c1`, 1.03; in that of `O=C(O)c1ccc2c(c1)[C@@H]1C=CC[C@@H]1[C@H](c1ccccn1)N2`, 0.982.
